Laboratory results as given in ChEMBL document CHEMBL1629488, “Synthesis and biological evaluation of 2-(3',4',5'-trimethoxybenzoyl)-3-aryl/arylaminobenzo[b]thiophene derivatives as a novel class of antiproliferative agents” (Eur J Med Chem, 2010).
Calls of active or inactive are those of the source. The calls are words filed in the database; no cut-off is given here.

Tests used:
HeLa [1] = assay: Induction of apoptosis in human HeLa cells assessed as loss of mitochondrial membrane potential at 0.625 to 2.5 uM using Rho123 staining by flow cytometry; assay type: functional, cell-based; settings: TDE = time-dependent effect
In short: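 After 24 or 48 h exposure, HeLa cells were pelleted, resuspended in HBSS with 0.1 μM rhodamine 123, held 20 min at 37 °C, spun and resuspended in HBSS; fluorescence read by flow cytometry. Mean ± S.E.M. of 3 independent experiments.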

HeLa [2] = assay: Upregulation of p53 protein expression in human HeLa cells at up to 2.5 uM after 24 to 48 hrs by Western blot analysis; assay type: functional, cell-based
In short: (§1)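 Treated cells washed twice in ice-cold PBS, lysed 30 min on ice, lysate cleared at 15000×g, 4 °C, 10 min; protein by BCA. 20 μg per lane on SDS-PAGE (7.5–15%), PVDF transfer, overnight block at 4 °C; primary antibodies 2 h at room temperature, peroxidase secondaries 60 min, ECL detection; β-actin loading control.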

Jurkat [3] = assay: Cell cycle arrest in human Jurkat cells assessed as accumulation at G1 phase at 1.25 uM after 24 hrs using propidium iodide staining by flow cytometry relative to control; assay type: functional
In short: (§2)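 Exponentially growing cells (5 × 10^5) exposed to graded compound levels, 0.312 to 5 μM, for 24 or 48 h; collected, fixed in ice-cold 70% ethanol, treated with lysis buffer containing RNase A and 0.1% Triton X-100, stained with propidium iodide; DNA content read by flow cytometry. Mean ± SEM of two independent experiments.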

HeLa [4] = assay: Cell cycle arrest in human HeLa cells assessed as accumulation at G2/M phase at 1.25 uM after 24 hrs using propidium iodide staining by flow cytometry relative to control; assay type: functional; in short: as §2
HeLa [5] = assay: Cell cycle arrest in human HeLa cells assessed as accumulation at G2/M phase at 0.625 uM after 24 hrs using propidium iodide staining by flow cytometry relative to control; assay type: functional; in short: as §2
HeLa [6] = assay: Induction of apoptosis in human HeLa cells assessed as caspase-3-mediated cleavage of PARP after 24 to 48 hrs; assay type: functional, cell-based; in short: as §1
HeLa [7] = assay: Cell cycle arrest in human HeLa cells assessed as hypodiploid peak at sub-G1 phase at 0.312 to 5 uM uM after 48 hrs using propidium iodide staining by flow cytometry; assay type: functional, cell-based; in short: as §2
Jurkat [8] = assay: Cell cycle arrest in human Jurkat cells assessed as accumulation at G2/M phase at 1.25 uM after 24 hrs using propidium iodide staining by flow cytometry relative to control; assay type: functional; in short: as §2
HeLa [9] = assay: Cell cycle arrest in human HeLa cells assessed as reduction of cells at G1 phase at 1.25 uM after 24 hrs using propidium iodide staining by flow cytometry; assay type: functional, cell-based; in short: as §2
HeLa [10] = assay: Upregulation of cyclin B1 protein expression in human HeLa cells after 24 to 48 hrs by Western blot analysis; assay type: functional, cell-based; in short: as §1
HeLa [11] = assay: Induction of apoptosis in human HeLa cells assessed as increase of Bcl-2 protein expression up to 2.5 uM after 24 to 48 hrs by Western blot analysis; assay type: functional, cell-based; in short: as §1
HeLa [12] = assay: Induction of apoptosis in human HeLa cells assessed as late apoptotic cells at 0.62 uM after 24 hrs using FITC-conjugated annexin V and propidium iodide staining by flow cytometry assay (RVb = 1.9 %); assay type: functional
HeLa [13] = assay: Induction of apoptosis in human HeLa cells assessed as necrotic cells at 2.5 uM after 24 hrs using FITC-conjugated annexin V and propidium iodide staining by flow cytometry assay (RVb = 1.9 %); assay type: functional

`CCOc1ccc(Nc2c(C(=O)c3cc(OC)c(OC)c(OC)c3)sc3ccccc23)cc1` was tested, and the Activity (HeLa [1]) was “tde”, the Activity (HeLa [2]) was “inactive” and the Activity (Jurkat [3]) was 10%. For the same compound, the Activity (HeLa [4]) was 85%, the Activity (HeLa [5]) was 52% and the Activity (HeLa [6]) was “Dose-dependent effect”. For the same compound, the Activity (HeLa [7]) was “Active”, the Activity (Jurkat [8]) was 70% and the Activity (HeLa [9]) was “Active”. For the same compound, the Activity (HeLa [10]) was “Dose-dependent effect”, the Activity (HeLa [11]) was “Active” and the Activity (HeLa [12]) was 14.4%. For the same compound, the Activity (HeLa [13]) was 19.3%.
